Assay [1] deals with T1, human adenosine A3 receptor (Homo sapiens, UniProt P0DMS8).
T1 sequence (P0DMS8 1-318): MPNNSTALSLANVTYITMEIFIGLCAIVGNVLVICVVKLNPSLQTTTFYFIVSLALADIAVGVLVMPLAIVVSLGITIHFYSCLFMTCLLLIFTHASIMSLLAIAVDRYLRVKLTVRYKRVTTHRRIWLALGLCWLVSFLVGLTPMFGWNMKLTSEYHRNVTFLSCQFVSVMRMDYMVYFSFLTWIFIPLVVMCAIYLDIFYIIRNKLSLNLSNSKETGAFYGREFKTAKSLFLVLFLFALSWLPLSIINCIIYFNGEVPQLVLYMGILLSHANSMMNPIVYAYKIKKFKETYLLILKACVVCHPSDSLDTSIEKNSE
Nature of the assay: Radioligand competition association assay with [3H]34. To be noted: for residence time: read-out: RT (residence time). In kind it is binding. (In general: In a radioligand displacement assay an active substance lowers the binding of a labelled ligand.)

Assay [2] concerns the target T2, hA3R stably expressed on CHO cell membranes (Homo sapiens, UniProt P0DMS8).
T2 sequence (P0DMS8 1-318): T1 sequence (P0DMS8 1-318)
Nature of the assay: [35S]GTPγS binding assay, 2-Cl-IB-MECA-stimulated, Schild analysis. In kind it is biochemical. Conditions: for Mode of antagonism: 2-Cl-IB-MECA concentration-effect curves, antagonist at 30-, 100-, 300-fold Ki; for Schild slope: Coincubation with 2-Cl-IB-MECA 30 min, 25 °C. The method in brief:
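CHO membranes stably expressing human A3 receptor (15 μg) in 50 mM Tris-HCl, 5 mM MgCl2, 1 mM EDTA, 0.05% BSA, 1 mM DTT, pH 7.4, with 1 μM GDP and 5 μg saponin. Agonist 0.1 nM–10 μM plus ~0.3 nM [35S]GTPγS (final). DMSO ≤0.1%. Basal: untreated membranes; maximum: 10 μM agonist. GF/B filtration, scintillation counting. Curves normalized and combined, n ≥ 3.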

In assay [3] the target is T1, human adenosine A3 receptor. Nature of the assay: Radioligand displacement assay with [3H]34. It is filed as binding. Conditions: 25 °C, [3H]34, hA3R stably expressed on CHO cell membranes, n ≥ 3.

The source of these data is paper PMC5601358 (Journal of Medicinal Chemistry, 2017).

Molecules are shown by their SMILES.

As for `CCCn1c(=O)c2c(nc3cc(OC)ccn32)n(Cc2ccccc2)c1=O` [Compound 1, 1-Benzyl-8-methoxy-3-propyl-1H,3H-pyrido[2,1-f]purine-2,4-dione], in assay [1], the dissociation rate constant (koff) (in general, the rate constant with which the complex falls apart) turned out to be 0.00032 s⁻¹; the on-rate (kon) – broadly, the rate constant with which the complex forms – stood at 850000 M⁻¹ s⁻¹; the residence time worked out at 52 ± 0.3 min.

With `COc1ccn2c(c1)nc1c2c(=O)n(CC2CC2)c(=O)n1Cc1ccccc1` [Compound 2, 1-Benzyl-3-(cyclopropylmethyl)-8-methoxypyrido[2,1-f]purine-2,4(1H,3H)-dione], in assay [1], the koff is 6e-05 s⁻¹, the on-rate constant (kon) was 2.8e+06 M⁻¹ s⁻¹ and the residence time came out at 315 ± 105 min.

Take `COc1ccn2c(c1)nc1c2c(=O)[nH]c(=O)n1Cc1ccccc1` [Compound 5, 1-Benzyl-8-methoxy-1H,3H-pyrido[2,1-f]purine-2,4-dione]: in assay [2], the Mode of antagonism entry is given as “surmountable antagonism” and the Schild slope is listed as 1.0 ± 0.2. For the same compound, in assay [1], the koff is 0.014 s⁻¹, the kon was 530000 M⁻¹ s⁻¹ and the residence time was determined as 2.2 ± 1.4 min.

On to `CCCCCn1c(=O)c2c(nc3cc(OC)ccn32)n(Cc2ccccc2)c1=O` [Compound 9, 1-Benzyl-8-methoxy-3-pentyl-1H,3H-pyrido[2,1-f]purine-2,4-dione], for which, in assay [1], the koff came to 0.0006 s⁻¹, the on-rate (kon) stood at 1.1e+06 M⁻¹ s⁻¹ and the residence time came to 28 ± 2.2 min.

For the compound `CCCCCCn1c(=O)c2c(nc3cc(OC)ccn32)n(Cc2ccccc2)c1=O` [Compound 10, 1-Benzyl-3-hexyl-8-methoxypyrido[2,1-f]purine-2,4(1H,3H)-dione], the “pKi ± SEM” value in assay [3] worked out at 8.6 ± 0.1. Moreover, in assay [1], the off-rate (koff) is 8.2e-05 s⁻¹, the kon was 230000 M⁻¹ s⁻¹ and the residence time turned out to be 213 ± 35 min.

As to `CCCCCCCn1c(=O)c2c(nc3cc(OC)ccn32)n(Cc2ccccc2)c1=O` [Compound 11, 1-Benzyl-3-heptyl-8-methoxypyrido[2,1-f]purine-2,4(1H,3H)-dione], in assay [1], the koff was 6.2e-05 s⁻¹, the kon amounted to 420000 M⁻¹ s⁻¹ and the residence time was 278 ± 45 min.

Regarding `C=CCn1c(=O)c2c(nc3cc(OC)ccn32)n(Cc2ccccc2)c1=O` [Compound 12, 3-Allyl-1-benzyl-8-methoxypyrido[2,1-f]purine-2,4(1H,3H)-dione], the “pKi ± SEM” value in assay [3] was 8.3 ± 0.1.

For `COCCn1c(=O)c2c(nc3cc(OC)ccn32)n(Cc2ccccc2)c1=O` [Compound 15, 1-Benzyl-8-methoxy-3-(2-methoxyethyl)-1H,3H-pyrido[2,1-f]purine-2,4-dione], the “pKi ± SEM” value in assay [3] was found to be 7.7 ± 0.2. Besides, in assay [1], the off-rate (koff) turned out to be 0.00063 s⁻¹, the kon stood at 430000 M⁻¹ s⁻¹ and the residence time worked out at 27 ± 2.6 min.

With `COc1ccn2c(c1)nc1c2c(=O)n(CC(C)C)c(=O)n1Cc1ccccc1` [Compound 17, 1-Benzyl-3-isobutyl-8-methoxypyrido[2,1-f]purine-2,4(1H,3H)-dione], in assay [1], the koff turned out to be 0.0002 s⁻¹, the on-rate (kon) was found to be 780000 M⁻¹ s⁻¹ and the residence time is 148 ± 102 min.

As for `COc1ccn2c(c1)nc1c2c(=O)n(CC(C)(C)C)c(=O)n1Cc1ccccc1` [Compound 18, 1-Benzyl-8-methoxy-3-(3-neopentyl)-1H,3H-pyrido[2,1-f]purine-2,4-dione], in assay [1], the koff turned out to be 0.00011 s⁻¹, the kon stood at 550000 M⁻¹ s⁻¹ and the residence time stood at 250 ± 147 min.

As to `CCc1ccc(Cn2c(=O)n(CC3CC3)c(=O)c3c2nc2cc(OC)ccn23)cc1` [Compound 26, 3-(Cyclopropylmethyl)-1-(4-ethylbenzyl)-8-methoxypyrido[2,1-f]purine-2,4(1H,3H)-dione], the “pKi ± SEM” value in assay [3] amounted to 9.2 ± 0.04.

For the compound `COc1cccc(Cn2c(=O)n(CC3CC3)c(=O)c3c2nc2cc(OC)ccn23)c1` [Compound 27, 3-(Cyclopropylmethyl)-8-methoxy-1-(3-methoxybenzyl)pyrido[2,1-f]purine-2,4(1H,3H)-dione], in assay [2], the Mode of antagonism entry is given as “insurmountable antagonism” and the Schild slope came to 0.9 ± 0.2. In assay [1], the koff came to 4.7e-05 s⁻¹, the kon was determined as 480000 M⁻¹ s⁻¹ and the residence time turned out to be 376 ± 58 min.

As for `COc1ccc(Cn2c(=O)n(CC3CC3)c(=O)c3c2nc2cc(OC)ccn23)cc1` [Compound 28, 3-(Cyclopropylmethyl)-8-methoxy-1-(4-methoxybenzyl)pyrido[2,1-f]purine-2,4(1H,3H)-dione], in assay [1], the koff stood at 7.8e-05 s⁻¹, the association rate constant (kon) turned out to be 480000 M⁻¹ s⁻¹ and the residence time worked out at 250 ± 72 min.

Turning to `COc1ccn2c(c1)nc1c2c(=O)n(CC2CC2)c(=O)n1Cc1cccc(Cl)c1` [Compound 29, 1-(3-Chlorobenzyl)-3-(cyclopropylmethyl)-8-methoxypyrido[2,1-f]purine-2,4(1H,3H)-dione], in assay [1], the koff was 0.00047 s⁻¹, the kon was 820000 M⁻¹ s⁻¹ and the residence time is 36 ± 5.5 min.

Regarding `COc1ccn2c(c1)nc1c2c(=O)n(CC2CC2)c(=O)n1Cc1ccc(Cl)cc1` [Compound 30, 1-(4-Chlorobenzyl)-3-(cyclopropylmethyl)-8-methoxypyrido[2,1-f]purine-2,4(1H,3H)-dione], in assay [1], the koff stood at 0.00082 s⁻¹, the kon was found to be 3e+06 M⁻¹ s⁻¹ and the residence time was determined as 20 ± 0.5 min.

Take `COc1ccn2c(c1)nc1c2c(=O)n(CC2CC2)c(=O)n1Cc1ccc(Cl)c(Cl)c1` [Compound 31, 3-(Cyclopropylmethyl)-1-(3,4-dichlorobenzyl)-8-methoxypyrido[2,1-f]purine-2,4(1H,3H)-dione]: in assay [1], the koff turned out to be 5.3e-05 s⁻¹, the kon was determined as 100000 M⁻¹ s⁻¹ and the residence time was 391 ± 137 min.
